The source made the active and inactive calls. The rule behind the calls is not given here.
What was measured:
[1] = molecular target: Amyloid-beta precursor protein (Homo sapiens) (UniProt P05067); assay: Inhibition of amyloid beta (1 to 42) (unknown origin) self-induced aggregation at compound to amyloid beta ratio of 1:1 after 48 hrs by thioflavin-T fluorescence assay relative to control; settings: concentration not given here
Method in brief: (§1)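 Aβ1-42 at 25 µM with compound at 1:1 in 50 mM PBS, pH 7.4, 37 °C, read by ThT fluorescence or by TEM. Disaggregation was done on preformed aggregates. ThT data are mean ± SD of at least three experiments.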

[2] = molecular target: Amyloid-beta precursor protein (Homo sapiens) (UniProt P05067); assay: Induction of disaggregation of amyloid beta (1 to 42) (unknown origin) fibrils at compound to amyloid beta ratio of 1:1 after 48 hrs by thioflavin-T fluorescence assay relative to control; method in brief: as §1
[3] = tested on: PC-12; assay: Induction of rat PC12 cell proliferation at 0.5 to 50 uM after 72 hrs by microscopic analysis; assay type: functional, cell-based
Method in brief: (§2)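 Undifferentiated PC12 cells cultured 72 h with compound at 0.5–50 µM (images at 10 µM) or with NGF 50 ng/ml, then examined under a digital microscope.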

[4] = tested on: Mus musculus; assay: Cognition enhancement activity in double APP/PS1 transgenic Alzheimer's disease mouse model assessed as decrease in escape latency at 30 mg/kg/day, po for 80 days by Morris water maze test; assay type: functional, organism-based
Method in brief: (§3)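 APP/PS1 double transgenic mice, six months old, gavaged 30 mg/kg/day in 0.5% CMC-Na for 80 days; vehicle mice and WT C57BL/6 received blank CMC-Na. Escape latency recorded daily over the training trials; n = 10, mean ± SD, two-way ANOVA.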

[5] = tested on: Mus musculus; assay: Cognition enhancement activity in double APP/PS1 transgenic Alzheimer's disease mouse model assessed as increase in number of virtual platform crossing at 30 mg/kg/day, po for 80 days by Morris water maze test; assay type: functional, organism-based
Method in brief: (§4)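 APP/PS1 mice, six months old, gavaged 30 mg/kg/day in 0.5% CMC-Na for 80 days. Probe trial was a single 90 s free swim with the platform absent; effective region is twice the platform diameter. n = 10, mean ± SD, two-way ANOVA.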

[6] = tested on: Mus musculus; assay: Cognition enhancement activity in double APP/PS1 transgenic Alzheimer's disease mouse model assessed as increase in number of effective region crossing at 30 mg/kg/day, po for 80 days by Morris water maze test; assay type: functional, organism-based; method in brief: as §4
[7] = tested on: PC-12; assay: Induction of rat PC12 cell proliferation at 10 uM after 72 hrs by microscopic analysis; assay type: functional, cell-based; method in brief: as §2
[8] = tested on: Mus musculus; assay: Cognition enhancement activity in double APP/PS1 transgenic Alzheimer's disease mouse model assessed as decrease in path searching behavior at 30 mg/kg/day, po for 80 days by Morris water maze test; assay type: functional, organism-based; method in brief: as §3
[9] = Metal chelating activity assessed as compound-Cu2+ complex formation by measuring absorption spectrum at 50 uM after 30 mins by UV-Visible spectrophotometric analysis (reference value: 314 nm)
Method in brief: (§5)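 Ligand 50 µM alone or with 50 µM CuSO4, ZnCl2, FeSO4 or FeCl3 in 20 mM HEPES, 150 mM NaCl, pH 7.4; UV-vis absorbance spectra recorded. For Cu2+, titration at room temperature with absorbance at 338 nm gave stoichiometry.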

[10] = Metal chelating activity assessed as compound-Zn2+ complex formation by measuring absorption spectrum at 50 uM after 30 mins by UV-Visible spectrophotometric analysis (reference value: 314 nm); method in brief: as §5
[11] = Metal chelating activity assessed as compound-Fe2+ complex formation by measuring absorption spectrum at 50 uM after 30 mins by UV-Visible spectrophotometric analysis (reference value: 314 nm); method in brief: as §5
[12] = Metal chelating activity assessed as compound-Fe3+ complex formation by measuring absorption spectrum at 50 uM after 30 mins by UV-Visible spectrophotometric analysis (reference value: 314 nm); method in brief: as §5
[13] = molecular target: Amyloid-beta precursor protein (Homo sapiens) (UniProt P05067); assay: Inhibition of amyloid beta (1 to 42) (unknown origin) self-induced aggregation assessed as less dense fibrils at compound to amyloid beta ratio of 1:1 after 48 hrs by TEM analysis; method in brief: as §1
[14] = molecular target: Amyloid-beta precursor protein (Homo sapiens) (UniProt P05067); assay: Inhibition of amyloid beta (1 to 42) (unknown origin) self-induced aggregation assessed as thinner fibrils at compound to amyloid beta ratio of 1:1 after 48 hrs by TEM analysis; method in brief: as §1
[15] = molecular target: Amyloid-beta precursor protein (Homo sapiens) (UniProt P05067); assay: Induction of disaggregation of amyloid beta (1 to 42) (unknown origin) assessed as narrow aggregation at compound to amyloid beta ratio of 1:1 after 48 hrs by TEM analysis; method in brief: as §1
[16] = molecular target: Amyloid-beta precursor protein (Homo sapiens) (UniProt P05067); assay: Induction of disaggregation of amyloid beta (1 to 42) (unknown origin) assessed as shorter aggregation at compound to amyloid beta ratio of 1:1 after 48 hrs by TEM analysis; method in brief: as §1
[17] = Inhibition of Cu2+ - induced amyloid beta (1 to 42) (unknown origin) aggregation at compound/amyloid beta/Cu2+ ratio of 2:1:1 after 48 hrs by thioflavin T-based fluorometric assay relative to control; settings: concentration not given here
Method in brief: (§6)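 Chelator, Aβ1-42 (25 µM) and Cu2+ at 2:1:1 in HEPES/NaCl, pH 6.6, 37 °C; inhibition measured on fresh peptide and disaggregation on preformed Cu2+-Aβ aggregates. Read by ThT fluorescence (at least three experiments) or by TEM.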

[18] = molecular target: Amyloid-beta precursor protein (Homo sapiens) (UniProt P05067); assay: Induction of disaggregation of Cu2+ -associated amyloid beta (1 to 42) (unknown origin) fibrils at compound/amyloid beta/Cu2+ ratio of 2:1:1 after 48 hrs by thioflavin T-based fluorometric assay relative to control; method in brief: as §6
[19] = Inhibition of Cu2+ - induced amyloid beta (1 to 42) (unknown origin) aggregation assessed as small-sized nonfibrillar amorphos amyloid beta at compound/amyloid beta/Cu2+ ratio of 2:1:1 after 48 hrs by TEM analysis; method in brief: as §6
[20] = tested on: PC-12; assay: Induction of rat PC12 cell proliferation at 0.5 to 50 uM after 72 hrs in presence of ERK inhibitor U0126 by MTT assay; assay type: functional, cell-based
Method in brief: (§7)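 PC12 cells treated with compound together with U0126 (ERK inhibitor, 1 µM) or SB203580 (p38 inhibitor, 1 µM); survival measured by MTT, expressed as percent of control, mean ± SD of at least three experiments.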

[21] = tested on: PC-12; assay: Induction of rat PC12 cell proliferation at 0.5 to 50 uM after 72 hrs in presence of p38 inhibitor SB203580 by MTT assay; assay type: functional, cell-based; method in brief: as §7
[22] = Metal chelating activity assessed as compound-Cu2+ complex formation at 50 uM after 30 mins by mass spectrometry
[23] = molecular target: Amyloid-beta precursor protein (Homo sapiens) (UniProt P05067); assay: Inhibition of amyloid beta (1 to 42) (unknown origin) self-induced aggregation assessed as reduction in unstructured aggregates at compound to amyloid beta ratio of 1:1 after 48 hrs by TEM analysis; method in brief: as §1
[24] = Induction of disaggregation of Cu2+ -associated amyloid beta (1 to 42) (unknown origin) fibrils assessed as small-sized nonfibrillar amorphos amyloid beta at compound/amyloid beta/Cu2+ ratio of 2:1:1 after 48 hrs by TEM analysis; method in brief: as §6
[25] = tested on: SH-SY5Y; assay: Neuroprotective activity against t-BuOOH-induced oxidative stress in human SH-SY5Y cells assessed as inhibition ROS accumulation pre-incubated for 24 hrs before t-BuOOH challnge for 30 mins by DCFH-DA probe based fluorescence assay; assay type: functional, cell-based
Method in brief: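 SH-SY5Y cells; test agents at 1–0.01 µM, oxidative stress induced by tert-butyl hydroperoxide; intracellular ROS read by DCFH-DA fluorescence; at least three independent experiments in sextuplicate; EC50 derived.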

[26] = Antioxidant activity assessed as AAPH radical scavenging activity by measuring trolox equivalent at 10 to 20 uM preincubated for 10 mins followed by AAPH addition measured every min for 120 mins in presence of melatonin by ORAC-FL assay; assay type: functional
Method in brief: (§8)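 ORAC-FL: compound at 10 µM (or 20 µM) in 75 mM phosphate pH 7.4 with fluorescein (70 nM final), preincubated 10 min at 37 °C, then AAPH added. Fluorescence (ex 485/em 520) read each minute for 120 min. Net AUC converted to Trolox equivalents via a 10–100 µM Trolox curve; three independent experiments.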

[27] = molecular target: Amyloid-beta precursor protein (Homo sapiens) (UniProt P05067); assay: Inhibition of amyloid beta (1 to 42) (unknown origin) self-induced aggregation at 5 uM after 48 hrs in presence of melatonin by thioflavin-T fluorescence assay relative to control
Method in brief: (§9)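 ThT assay of Aβ1-42 self-aggregation: Aβ1-42 25 µM with inhibitor 5 µM (5:1); three independent experiments, each in triplicate.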

[28] = tested on: Mus musculus; assay: Induction of cell proliferation in C57BL/6 mouse hippocampal neurons in DG region assessed as BrdU-incorporation at 0.5 uL/hr, icv for 7 days by immunohistochemical analysis (reference value: 7.8%); assay type: functional
[29] = tested on: Mus musculus; assay: Induction of cell proliferation in C57BL/6 mouse hippocampal neurons in CA1 region assessed as BrdU-incorporation at 0.5 uL/hr, icv for 7 days by immunohistochemical analysis (reference value: 3.2%); assay type: functional
[30] = tested on: Mus musculus; assay: Induction of cell proliferation in C57BL/6 mouse hippocampal neurons in CA2 region assessed as BrdU-incorporation at 0.5 uL/hr, icv for 7 days by immunohistochemical analysis (reference value: 2.4%); assay type: functional
[31] = tested on: Mus musculus; assay: Induction of cell proliferation in C57BL/6 mouse hippocampal neurons in CA3 region assessed as BrdU-incorporation at 0.5 uL/hr, icv for 7 days by immunohistochemical analysis (reference value: 1.4%); assay type: functional
[32] = tested on: Mus musculus; assay: Induction of cell proliferation in C57BL/6 mouse hippocampal neurons in DG region assessed as BrdU-incorporation at 30 mg/kg, po administered via gavage for 7 days by immunohistochemical analysis (reference value: 2.2%); assay type: functional
Method in brief: (§10)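 C57BL/6 mice, 12 weeks old, n = 6, individually housed beforehand without wheels. Compound gavaged 30 mg/kg/day for 7 days with daily IP BrdU 50 mg/kg; BrdU+ cells counted by immunohistochemistry per hippocampal volume; two-way ANOVA.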

[33] = tested on: Mus musculus; assay: Induction of cell proliferation in C57BL/6 mouse hippocampal neurons in CA1 region assessed as BrdU-incorporation at 30 mg/kg, po administered via gavage for 7 days by immunohistochemical analysis (reference value: 2.3%); assay type: functional; method in brief: as §10
[34] = tested on: Mus musculus; assay: Induction of cell proliferation in C57BL/6 mouse hippocampal neurons in CA2 region assessed as BrdU-incorporation at 30 mg/kg, po administered via gavage for 7 days by immunohistochemical analysis (reference value: 2.4%); assay type: functional; method in brief: as §10
[35] = tested on: Mus musculus; assay: Induction of cell proliferation in C57BL/6 mouse hippocampal neurons in CA3 region assessed as BrdU-incorporation at 30 mg/kg, po administered via gavage for 7 days by immunohistochemical analysis (reference value: 1.5%); assay type: functional; method in brief: as §10
[36] = Antioxidant activity assessed as AAPH radical scavenging activity by measuring trolox equivalent at 10 to 20 uM preincubated for 10 mins followed by AAPH addition measured every min for 120 mins in presence of clioquinol by ORAC-FL assay; assay type: functional; method in brief: as §8
[37] = molecular target: Amyloid-beta precursor protein (Homo sapiens) (UniProt P05067); assay: Inhibition of amyloid beta (1 to 42) (unknown origin) self-induced aggregation at 5 uM after 48 hrs in presence of clioquinol by thioflavin-T fluorescence assay relative to control; method in brief: as §9

Amyloid-beta precursor protein (Homo sapiens), sequence (P05067 whole entry): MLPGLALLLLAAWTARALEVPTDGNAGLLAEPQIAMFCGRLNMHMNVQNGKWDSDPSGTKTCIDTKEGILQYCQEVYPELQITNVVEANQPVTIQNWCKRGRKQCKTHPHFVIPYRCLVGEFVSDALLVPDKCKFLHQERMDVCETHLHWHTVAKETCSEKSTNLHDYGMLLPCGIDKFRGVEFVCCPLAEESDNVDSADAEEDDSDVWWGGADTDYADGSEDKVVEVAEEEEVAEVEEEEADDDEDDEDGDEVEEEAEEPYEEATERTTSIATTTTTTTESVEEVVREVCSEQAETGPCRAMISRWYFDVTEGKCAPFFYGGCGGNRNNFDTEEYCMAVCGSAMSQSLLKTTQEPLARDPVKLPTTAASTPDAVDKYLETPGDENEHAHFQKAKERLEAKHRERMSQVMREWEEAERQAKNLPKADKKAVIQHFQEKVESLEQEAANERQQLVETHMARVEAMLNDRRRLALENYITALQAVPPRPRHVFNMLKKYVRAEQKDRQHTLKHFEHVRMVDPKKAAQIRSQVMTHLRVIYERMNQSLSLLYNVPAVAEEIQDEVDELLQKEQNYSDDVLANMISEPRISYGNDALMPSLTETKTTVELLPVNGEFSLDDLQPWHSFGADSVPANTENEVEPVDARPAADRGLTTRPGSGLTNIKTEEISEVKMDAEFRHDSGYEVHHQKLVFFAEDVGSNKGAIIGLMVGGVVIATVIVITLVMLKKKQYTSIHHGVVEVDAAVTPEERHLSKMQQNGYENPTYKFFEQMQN

Structure (SMILES) | inhibition [1] [%] | Activity [2] [%] | Activity [3] | Activity [4] | Activity [5] | Activity [6] | Activity [7] | Activity [8] | inhibition [17] [%] | Activity [18] [%] | inhibition [19] | Activity [24] | EC50 [25] [µM] | further results
Oc1c(Cl)cc(Cl)c2ccc(-c3cc4cc5c(cc4[nH]3)OCO5)nc12 | 48.6 to 71.6 | 48.5 to 72.7 | Active | Active | Active | Active | Active | Active | – | – | – | – | – | –
Oc1ccc2[nH]c(-c3ccc4c(Cl)cc(Cl)c(O)c4n3)cc2c1 | 48.6 to 71.6 | 48.5 to 72.7 | Active | Active | Active | Active | Active | Active | 85.8 | 83.3 | Active | Active | – | Activity [9]: 338 nm; Activity [10]: 309 nm; Activity [11]: 324 nm; Activity [12]: 309 nm; inhibition [13]: Active; inhibition [14]: Active; Activity [15]: Active; Activity [16]: Active; Activity [20]: inactive; Activity [21]: inactive; Activity [22]: Active; inhibition [23]: Active
Oc1c(I)cc(Cl)c2cccnc12 [CLIOQUINOL] | – | – | – | – | – | – | – | – | – | – | – | – | > 1 | Activity (umolequiv/umol) [26]: 2.9; inhibition [27]: 22.5%
COc1ccc2[nH]cc(CCNC(C)=O)c2c1 [MELATONIN] | 49.1 | 44.3 | – | – | – | – | – | – | 47.8 | 24 | inactive | inactive | > 1 | Activity [28]: 27.4%; Activity [29]: 2.7%; Activity [30]: 2.1%; Activity [31]: 1.2%; Activity [32]: 9.4%; Activity [33]: 3.2%; Activity [34]: 1.6%; Activity [35]: 1.5%; Activity (umolequiv/umol) [36]: 2.9; inhibition [37]: 22.5%
